Key:
U-251 = assay: Growth inhibition against human U-251 cells assessed as total growth inhibitory concentration incubated for 48 hrs by sulforhodamine B assay; type: functional
SNB-75 = assay: Antiproliferative activity against human SNB-75 cells assessed as cell growth inhibition by measuring lethal concentration incubated for 48 hrs by sulforhodamine B assay; type: functional; settings: read-out: LC50 (the source's name)
In short: (§1)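 NCI-60 five-dose screen (10^-4 to 10^-8 M, 10-fold dilutions; DMSO stocks). Cells in RPMI 1640 with 5% FBS and 2 mM L-glutamine, preincubated 24 h, then exposed 48 h at 37 °C, 5% CO2. Fixed with cold TCA, stained with 0.4% SRB, absorbance read at 515 nm. Time-zero plates used as reference. LC50 taken from [(Ti-Tz)/Tz]×100 […].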

T47D = assay: Growth inhibition against human T47D cells assessed as total growth inhibitory concentration incubated for 48 hrs by sulforhodamine B assay; type: functional
SF-539 = assay: Antiproliferative activity against human SF-539 cells assessed as cell growth inhibition by measuring lethal concentration incubated for 48 hrs by sulforhodamine B assay; type: functional; settings: read-out: LC50 (the source's name)
Calf thymus DNA [1] = assay: Binding affinity to calf thymus DNA assessed as gibbs free energy change at temperature of 318 K by Van't Hoff plot analysis; type: nucleic-acid assay; settings: Bos taurus
OVCAR-5 = assay: Growth inhibition against human OVCAR-5 cells assessed as total growth inhibitory concentration incubated for 48 hrs by sulforhodamine B assay; type: functional
K562 [2] = assay: Antiproliferative activity against human K562 cells assessed as cell growth at 0.0001 M incubated for 48 hrs by SRB assay relative to control; type: functional; settings: read-out: Activity
M14 = assay: Growth inhibition against human M14 cells assessed as total growth inhibitory concentration incubated for 48 hrs by sulforhodamine B assay; type: functional
K562 [3] = assay: Antiproliferative activity against human K562 cells assessed as cell growth at 0.000001 M incubated for 48 hrs by SRB assay relative to control; type: functional; settings: read-out: Activity
Calf thymus DNA [4] = assay: Binding affinity to calf thymus DNA assessed as DNA intercalation by measuring Stem-Volmer quenching constant at temperature of 318 K by fluorescence spectroscopic method; type: nucleic-acid assay; settings: Bos taurus
Calf thymus DNA [5] = assay: Binding affinity to calf thymus DNA assessed as binding constant at temperature of 318 K by Stern-Volmer quenching plot based fluorescence spectroscopic method; type: nucleic-acid assay; settings: Bos taurus
MOLT-4 = assay: Antiproliferative activity against human MOLT-4 cells assessed as cell growth at 0.00001 M incubated for 48 hrs by SRB assay relative to control; type: functional; settings: read-out: Activity
SN12C = assay: Antiproliferative activity against human SN12C cells assessed as cell growth at 0.0001 M incubated for 48 hrs by SRB assay relative to control; type: functional; settings: read-out: Activity
UACC-62 = assay: Growth inhibition against human UACC-62 cells assessed as total growth inhibitory concentration incubated for 48 hrs by sulforhodamine B assay; type: functional
HCT-116 = assay: Antiproliferative activity against human HCT-116 cells assessed as cell growth inhibition by measuring lethal concentration incubated for 48 hrs by sulforhodamine B assay; type: functional; settings: read-out: LC50 (the source's name)
Calf thymus DNA [6] = assay: Binding affinity to calf thymus DNA assessed as binding constant at temperature of 308 K by Stern-Volmer quenching plot based fluorescence spectroscopic method; type: nucleic-acid assay; settings: Bos taurus
Calf thymus DNA [7] = assay: Binding affinity to calf thymus DNA assessed as fluorescence quenching intensity at 5 uM at temperature of 308 K by fluorescence spectroscopic method relative to control; type: nucleic-acid assay; settings: Bos taurus
K562 [8] = assay: Growth inhibition against human K562 cells incubated for 48 hrs by sulforhodamine B assay; type: functional
UACC-257 = assay: Antiproliferative activity against human UACC-257 cells assessed as cell growth inhibition by measuring lethal concentration incubated for 48 hrs by sulforhodamine B assay; type: functional; settings: read-out: LC50 (the source's name); in short: as §1
K562 [9] = assay: Antiproliferative activity against human K562 cells assessed as cell growth at 0.0000001 M incubated for 48 hrs by SRB assay relative to control; type: functional; settings: dose 100 nM, read-out: Activity
SW-620 = assay: Antiproliferative activity against human SW620 cells assessed as cell growth at 0.00001 M incubated for 48 hrs by SRB assay relative to control; type: functional; settings: read-out: Activity
SK-MEL-5 = assay: Antiproliferative activity against human SK-MEL-5 cells assessed as cell growth inhibition by measuring lethal concentration incubated for 48 hrs by sulforhodamine B assay; type: functional; settings: read-out: LC50 (the source's name)
K562 [10] = assay: Growth inhibition against human K562 cells assessed as total growth inhibitory concentration incubated for 48 hrs by sulforhodamine B assay; type: functional
NCI-H226 = assay: Antiproliferative activity against human NCI-H226 cells assessed as cell growth at 0.00001 M incubated for 48 hrs by SRB assay relative to control; type: functional; settings: read-out: Activity
EKVX = assay: Growth inhibition against human EKVX cells assessed as total growth inhibitory concentration incubated for 48 hrs by sulforhodamine B assay; type: functional
HCT-15 = assay: Growth inhibition against human HCT-15 cells assessed as total growth inhibitory concentration incubated for 48 hrs by sulforhodamine B assay; type: functional
Malme-3M = assay: Growth inhibition against human Malme-3M cells assessed as total growth inhibitory concentration incubated for 48 hrs by sulforhodamine B assay; type: functional
Calf thymus DNA [11] = assay: Binding affinity to calf thymus DNA assessed as DNA intercalation by measuring Stem-Volmer quenching constant at temperature of 308 K by fluorescence spectroscopic method; type: nucleic-acid assay; settings: Bos taurus
K562 [12] = assay: Antiproliferative activity against human K562 cells assessed as cell growth at 0.00001 M incubated for 48 hrs by SRB assay relative to control; type: functional; settings: read-out: Activity
Calf thymus DNA [13] = assay: Binding affinity to calf thymus DNA assessed as gibbs free energy change at temperature of 308 K by Van't Hoff plot analysis; type: nucleic-acid assay; settings: Bos taurus
RXF 393 [14] = assay: Antiproliferative activity against human RXF 393 cells assessed as cell growth inhibition by measuring lethal concentration incubated for 48 hrs by sulforhodamine B assay; type: functional; settings: read-out: LC50 (the source's name)
MDA-MB-231 = assay: Antiproliferative activity against human MDA-MB-231 cells assessed as cell growth inhibition by measuring lethal concentration incubated for 48 hrs by sulforhodamine B assay; type: functional; settings: read-out: LC50 (the source's name)
Calf thymus DNA [15] = assay: Binding affinity to calf thymus DNA assessed as quenching constant at temperature of 308 K by fluorescence spectroscopic method; type: nucleic-acid assay; settings: Bos taurus
786-0 = assay: Growth inhibition against human 786-0 cells assessed as total growth inhibitory concentration incubated for 48 hrs by sulforhodamine B assay; type: functional
RXF 393 [16] = assay: Growth inhibition against human RXF 393 cells assessed as total growth inhibitory concentration incubated for 48 hrs by sulforhodamine B assay; type: functional
SF-295 = assay: Growth inhibition against human SF-295 cells assessed as total growth inhibitory concentration incubated for 48 hrs by sulforhodamine B assay; type: functional
Albumin = Albumin (Bos taurus, UniProt P02769); assay: Binding affinity to bovine serum albumin assessed as fluorescence quenching by fluorescence spectroscopic method relative to control; settings: cattle
Sequence of Albumin (P02769 whole entry): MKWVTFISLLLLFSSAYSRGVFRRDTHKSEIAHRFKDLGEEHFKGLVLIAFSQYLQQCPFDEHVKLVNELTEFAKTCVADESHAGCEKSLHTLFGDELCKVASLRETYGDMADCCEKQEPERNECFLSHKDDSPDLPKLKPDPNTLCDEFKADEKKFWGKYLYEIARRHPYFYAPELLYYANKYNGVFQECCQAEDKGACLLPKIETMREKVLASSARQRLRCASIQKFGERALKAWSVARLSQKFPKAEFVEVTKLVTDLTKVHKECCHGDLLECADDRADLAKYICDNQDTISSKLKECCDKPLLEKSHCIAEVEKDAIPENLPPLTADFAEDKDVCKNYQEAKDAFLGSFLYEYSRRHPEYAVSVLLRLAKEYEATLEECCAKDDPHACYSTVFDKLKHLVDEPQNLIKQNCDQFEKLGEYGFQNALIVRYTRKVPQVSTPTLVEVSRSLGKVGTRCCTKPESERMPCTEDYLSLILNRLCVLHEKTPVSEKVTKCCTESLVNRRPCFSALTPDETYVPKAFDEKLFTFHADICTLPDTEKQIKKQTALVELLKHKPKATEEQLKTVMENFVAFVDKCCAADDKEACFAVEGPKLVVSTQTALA

NCI/ADR-RES = assay: Growth inhibition against human NCI/ADR-RES cells assessed as total growth inhibitory concentration incubated for 48 hrs by sulforhodamine B assay; type: functional

Compound: COc1ccc(-c2cn3ccnc3c(-c3ccc4ncn(C5CCCCC5)c4c3)n2)cc1
- TGI (U-251): > 100 µM
- CC50 (SNB-75): > 100 µM
- TGI (T47D): 4.5 µM
- CC50 (SF-539): > 100 µM
- deltaG (Calf thymus DNA [1]): -3.79 kcal/mol
- TGI (OVCAR-5): > 100 µM
- growth at 100 µM (K562 [2]): 11%
- TGI (M14): > 100 µM
- growth at 1 µM (K562 [3]): 25%
- KSV (Calf thymus DNA [4]): 0.73 10^4/M
- Kb (Calf thymus DNA [5]): 0.02 10^4/M
- growth at 10 µM (MOLT-4): 13%
- growth at 100 µM (SN12C): 31%
- TGI (UACC-62): > 100 µM
- CC50 (HCT-116): > 100 µM
- Kb (Calf thymus DNA [6]): 4.57 10^4/M
- Activity (Calf thymus DNA [7]): 65%
- GI50 (K562 [8]): 0.422 µM
- CC50 (UACC-257): > 100 µM
- growth at 0.1 µM (K562 [9]): 92%
- growth at 10 µM (SW-620): 29%
- CC50 (SK-MEL-5): > 100 µM
- TGI (K562 [10]): > 100 µM
- growth at 10 µM (NCI-H226): 25%
- TGI (EKVX): > 100 µM
- TGI (HCT-15): > 100 µM
- TGI (Malme-3M): > 100 µM
- KSV (Calf thymus DNA [11]): 1.68 10^4/M
- growth at 10 µM (K562 [12]): 8%
- deltaG (Calf thymus DNA [13]): -5.85 kcal/mol
- CC50 (RXF 393 [14]): > 100 µM
- CC50 (MDA-MB-231): > 100 µM
- Kq (Calf thymus DNA [15]): 1.68 10^12/M/s

Compound: c1ccc(Cn2cnc3ccc(-c4nc(-c5ccc6c(c5)ncn6C5CCCCC5)cn5ccnc45)cc32)cc1
- TGI (786-0): > 100 µM
- TGI (RXF 393 [16]): 2.75 µM
- TGI (SF-295): 2.98 µM
- Activity (Albumin): 75%
- TGI (NCI/ADR-RES): 5.43 µM
